This data set can be described thus: Toxicity liver stage against HepG2, at 10uM. The data set is classed as cell-based. More on the design: test concentration 10 uM, cell line HepG2-A16-CD81EGFP. The following applies: human, HepG2-A16-CD81EGFP cells; read-out: INHIBITION
The gist of the method: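 Uninfected HepG2-A16-CD81EGFP cells, 3 × 10^3 per well, 1536-well, plated on prespotted compound at 10 μM final, parasite-free screening media added to match infected plates; puromycin 10 μM positive, DMSO 0.5% negative; run in parallel with 48 h PbLuc assay at 37 °C, 5% CO2; viability by CellTiter-Glo luminescence, normalized to controls.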
In the case of `CCOC(=O)c1sc(NC(=O)C(C)C)c(C#N)c1C`, the cytotoxicity at 10 µM was -15.9%.

Turning to `Cc1nc(CCNC(=O)NCc2ccc(N(C)C)nc2)cs1`, the cytotoxicity at 10 µM was -11.3%.

Take `CCN(CC)CC[C@H]1CN(C(=O)c2ccc(F)cc2)CC[C@H]1CC(=O)O`: the cytotoxicity at 10 µM was found to be 3.1%.

In the case of `Cc1nnc(SC2CCc3ccccc3NC2=O)n1C` (configuration not stated), the cytotoxicity at 10 µM was -1.31%.

For the molecule `O=C(NCCc1ccccc1)NCCN1CCC(c2cccs2)CC1`, the cytotoxicity at 10 µM is -4.16%.

Consider `CS(=O)(=O)N1CCN(c2cc(-n3cccc3)ncn2)CC1`, for which the cytotoxicity at 10 µM came to 4.65%.

`CC(C)CN1C(=O)C2(CCN(Cc3ccc(F)cc3)C2)c2ccccc21` (configuration not stated): the cytotoxicity at 10 µM stood at 13%.

As to `Cn1ccc(C(=O)NC2CCC23CCN(Cc2nccs2)CC3)c1` (configuration not stated), the cytotoxicity at 10 µM was -136%.

For the molecule `Cc1noc2nc3c(c(C(=O)/N=c4\[nH]nc(C(C)C)s4)c12)CCC3`, the cytotoxicity at 10 µM is -6.53%.

On to `COc1cccc(-c2cc(C(=O)N3N=C(C)CC3(O)C(F)(F)F)[nH]n2)c1` (configuration not stated), for which the cytotoxicity at 10 µM worked out at 5.97%.

Take `CCn1cc(S(=O)(=O)N2CCN(C(=O)c3cc(Br)cs3)CC2)c(C)n1`: the cytotoxicity at 10 µM worked out at 2.73%.

As to `CC(C(=O)O)n1nc(C(F)(F)F)c(Br)c1C1CC1` (configuration not stated), the cytotoxicity at 10 µM stood at 10.3%.

With `CCOCC(=O)N1CCC(C)(c2nccs2)CC1`, the cytotoxicity at 10 µM worked out at 7.64%.

`O=C(Cc1cccs1)N1CCC(O)(CN2CCc3ccccc3C2)C1` (configuration not stated): the cytotoxicity at 10 µM was -1.47%.

Regarding `CN(C(=O)C1CCOCC1)[C@@H]1CCC[C@@H](N2CCOCC2)[C@@H]1O`, the cytotoxicity at 10 µM was 2.19%.

For `Cc1cnc(C2CCCN(C(=O)c3c[nH]c(=O)[nH]c3=O)C2)s1` (configuration not stated), the cytotoxicity at 10 µM is -1.58%.

`CC(=O)N1CCOC(c2cc(N3CC(O)C3)nc(C)n2)C1` (configuration not stated): the cytotoxicity at 10 µM was 3.16%.

Consider `COCCC(=O)N1CCC(c2noc3nc(C)cc(C(F)(F)F)c23)CC1`, for which the cytotoxicity at 10 µM came to 4.45%.

On to `Nc1nc(C2CCN(C(=O)c3cncs3)CC2)cs1`, for which the cytotoxicity at 10 µM was -1.49%.

As for `CCCN1Cc2ccccc2NC(=O)C12CCNC2` (configuration not stated), the cytotoxicity at 10 µM is 5.92%.

`Cc1cc(C)n(-c2cccc(NC(=O)N3CCC[C@@H]3CO)c2)n1`: the cytotoxicity at 10 µM was determined as 13.9%.

As to `CC1CCN(S(=O)(=O)N2CCCN(CC3CCCO3)CC2)CC1` (configuration not stated), the cytotoxicity at 10 µM was -5.15%.

With `CCN1CCCCC1C(=O)N1CCC(OCCOC)CC1` (configuration not stated), the cytotoxicity at 10 µM is -6.81%.

With `Cc1ccccc1CC(C)(C)NC(=O)COc1cccc(C(N)=O)c1`, the cytotoxicity at 10 µM worked out at 20.4%.

As for `CCOC(=O)c1cnn(C2CCN(C(=O)CCC(C)C)CC2)c1N`, the cytotoxicity at 10 µM is -0.12%.

Turning to `O=C(Nc1ccnc2ccnn12)c1ccc(N2CCC(O)CC2)cc1`, the cytotoxicity at 10 µM amounted to 53.4%.

In the case of `CNC(=O)c1cccc(NC(=O)NC(C)c2cc(C)oc2C)c1C` (configuration not stated), the cytotoxicity at 10 µM is -9.26%.

With `CC(=O)N(CCC(=O)NC1(C#N)CCC1)Cc1ccccc1`, the cytotoxicity at 10 µM was found to be 12.6%.

On to `CCc1cc(CNC(=O)Nc2cc(F)cc(N3CCCC3)c2)on1`, for which the cytotoxicity at 10 µM was 4.79%.

As for `CC(NCCCC#N)c1ccc(-c2cccnc2)cc1` (configuration not stated), the cytotoxicity at 10 µM amounted to 11.3%.

Consider `COCCN(c1ccncc1)S(=O)(=O)c1cc(C)cc(F)c1`, for which the cytotoxicity at 10 µM was found to be 7.83%.

Take `CN(C)Cc1nc(C2(NC(=O)Nc3cccc(F)c3)CCCC2)no1`: the cytotoxicity at 10 µM is 2.32%.

As for `Cc1cc(C(=O)Nc2ccn(CCCN3CCCC3)n2)no1`, the cytotoxicity at 10 µM was -4.13%.

With `Cc1cccc(N(CC(=O)N2CCCCC2)Cc2nc(=O)[nH][nH]2)c1`, the cytotoxicity at 10 µM was -2.85%.

Regarding `Cc1ccc(OCc2nnc(SCC3CCCN(C)C3)o2)cc1` (configuration not stated), the cytotoxicity at 10 µM was -3.73%.

Consider `CCOCc1ccccc1NC(=O)NC1CCN(CC(F)(F)F)C1` (configuration not stated), for which the cytotoxicity at 10 µM was determined as 1.81%.

`O=C(N1CCCC1)N1CCn2c(Cn3cccn3)cnc2C1`: the cytotoxicity at 10 µM is -69.1%.

As to `Cc1nc(NCC2CC2)nc2c1COCC21CCNC1` (configuration not stated), the cytotoxicity at 10 µM is -72.8%.

As for `CN(CCCc1cnn(C)c1)C(=O)Nc1cccc2[nH]nnc12`, the cytotoxicity at 10 µM is -3.98%.

As to `OC1(CNCCSc2ccccn2)CCCNC1` (configuration not stated), the cytotoxicity at 10 µM was -6.46%.

For `COCCN(C)CC(=O)N1C[C@@H](NC(C)=O)[C@H](c2ccc(OC)cc2)C1`, the cytotoxicity at 10 µM was found to be 1.45%.

With `NC(=O)c1csc(N2CCCC(c3nc4ccccc4[nH]3)C2)n1` (configuration not stated), the cytotoxicity at 10 µM worked out at 8.5%.

With `Nc1cnc(-c2ccc(F)cc2Cl)cn1`, the cytotoxicity at 10 µM was -136%.

Take `CSc1nccc(NCc2cc3n(n2)CCCN(S(C)(=O)=O)C3)n1`: the cytotoxicity at 10 µM was 3.25%.

For `COc1ccc(C(=O)N2CCN(c3cc(CCN)nc(C)n3)CC2)cc1`, the cytotoxicity at 10 µM is -8.56%.

On to `CN(Cc1cc2n(n1)CCCN(C(=O)N1CCCC1)C2)Cc1nccs1`, for which the cytotoxicity at 10 µM was -0.63%.

With `CN(CCCc1cnn(C)c1)C(=O)Nc1cccc2[nH]ncc12`, the cytotoxicity at 10 µM was -1.89%.

For `COCCN1CC(C(=O)N(CCN(C)C)Cc2ccc(C)s2)CC1=O` (configuration not stated), the cytotoxicity at 10 µM was found to be 1.98%.

Regarding `COc1cccc(OCC2CCCN(C(=O)c3ncoc3C3CC3)C2)c1` (configuration not stated), the cytotoxicity at 10 µM came to 3.79%.

Take `c1ccc2c(c1)CCN(c1ncnc3sc4c(c13)CCNC4)C2`: the cytotoxicity at 10 µM is 5.66%.

Turning to `CCc1csc(CCNC(=O)C2CC(=O)N(C(C)C)C2)n1` (configuration not stated), the cytotoxicity at 10 µM was -11.9%.

Take `Cc1nn2c(N3CCC(O)C3)cc(-c3ccccc3)nc2c1C` (configuration not stated): the cytotoxicity at 10 µM is -11.5%.

Take `Cn1c(Cn2ccnc2)nnc1C1CCN(C(=O)C2(C)CC2)CC1`: the cytotoxicity at 10 µM is -9.7%.

Turning to `N#CCCSc1sc2c(O)cc(O)nc2c1C#N`, the cytotoxicity at 10 µM was -6.11%.

For `CC(C)c1cc(COCCCC(=O)O)no1`, the cytotoxicity at 10 µM came out at 11.1%.

With `Cn1nc(C2CCCN(Cc3ccsc3)C2)c2nccnc21` (configuration not stated), the cytotoxicity at 10 µM is -2.58%.

On to `O=C(CCc1nccs1)N1CCCC(n2cccn2)C1` (configuration not stated), for which the cytotoxicity at 10 µM was -14.4%.

`Cc1nc(C)n(CC2CCCN2CC(=O)NC2CCOCC2)n1` (configuration not stated): the cytotoxicity at 10 µM is -4.43%.

Consider `CS(=O)(=O)NCC1CCCN(C(=O)c2cccc(F)c2)C1` (configuration not stated), for which the cytotoxicity at 10 µM was -6.93%.

With `Cc1noc(CN2CCCC2c2noc(C3CC3)n2)n1` (configuration not stated), the cytotoxicity at 10 µM was -23.6%.

As to `Cc1ccc(C)c(OCCN2CCC(N3CCNC3=O)CC2)c1`, the cytotoxicity at 10 µM worked out at 1.85%.

On to `Cc1cc(C(=O)N2CCCC2Cn2nc(C)cc2C)on1` (configuration not stated), for which the cytotoxicity at 10 µM is -8.21%.

As to `COc1ccc(Cl)cc1CC(=O)N1CCN(CCO)CC1`, the cytotoxicity at 10 µM is -9.51%.

In the case of `Cn1nccc1-c1ccc2nc(C3CCN(CC4CC4)CC3)nn2c1`, the cytotoxicity at 10 µM was found to be 5.85%.

For the molecule `Cc1cnc(N2Cc3nccn3CC(Cn3ncccc3=O)C2)nc1` (configuration not stated), the cytotoxicity at 10 µM was found to be 7.54%.

In the case of `CN(C)c1ncnc2c1CCN(CC1CCCC1)CC2`, the cytotoxicity at 10 µM turned out to be 1.03%.

As for `Cc1ccc2c(n1)N(CCN(C)C)CCN(C(=O)c1cscn1)C2`, the cytotoxicity at 10 µM is -72.7%.

For `O=C(c1ccccc1)N1CCS(=O)(=O)[C@@H]2CCNCC[C@@H]21`, the cytotoxicity at 10 µM was -127%.

Turning to `Cc1nc(CN2C(=O)COC3(CCN(Cc4ccsc4)CC3)C2C)cs1` (configuration not stated), the cytotoxicity at 10 µM was -123%.

As for `Cc1oncc1C(=O)NCc1cc(=O)n2c(n1)CN(CC(C)C)CCC2`, the cytotoxicity at 10 µM is -0.187%.

For `CN(C)C(=O)COCC1CN(S(C)(=O)=O)Cc2ncn(C)c21` (configuration not stated), the cytotoxicity at 10 µM was 4.39%.

For `O[C@@H]1CC(CNCc2ccc(F)cc2)(COc2cccnc2)C[C@@H]1O` (some centres not stated), the cytotoxicity at 10 µM is -10.8%.

The values above are taken from ChEMBL document CHEMBL4513216, “Probing the Open Global Health Chemical Diversity Library for Multistage-Active Starting Points for Next-Generation Antimalarials” (ACS Infect Dis, 2020).
